Common to all, as to assay: Cell proliferation assay
Common to all, as to type: cell-based

Assay [1] deals with human colon cancer cell line HT-29. The note with it: HT-29, 48 h, read-out: IC50, antiproliferation, Human colon cancer (HT-29). A digest of the protocol:
(§1)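 Log-phase adherent cells were seeded at 5 × 10^4 cells per mL and allowed 24 h before test compound was added at a range of concentrations for 48 h. MTT (5 mg mL−1 stock) was added for a further 4 h. Medium was removed, formazan dissolved in DMSO, and the plate read on a microplate reader. IC50 was calculated from dose–response curves of three independent assays.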

For assay [2], the system named is human breast cancer cell line MCF-7. The conditions noted are these: MCF7, 48 h, read-out: IC50, antiproliferation, Human breast cancer (MCF-7). A digest of the protocol: as §1
The test system of assay [3] is non-small cell lung cancer cell line NCI-H460. The conditions noted are these: Homo sapiens, NCI-H460, 48 h, read-out: IC50, antiproliferation, Non-small cell lung cancer (H460). A digest of the protocol: as §1

From paper PMC9075125 (RSC Advances, 2019) come the findings set out here.

Each structure is given as a SMILES string.

Regarding `CC[C@@]1(O)C(=O)OCc2c1cc1n(c2=O)Cc2cc3ccccc3nc2-1` [CPT, camptothecin], the results for the IC50 in assay [1], in assay [2] and in assay [3] were 40 ± 20 nM, 370 ± 50 nM and 40 ± 2 nM, respectively.
